Four compounds from ChEMBL document CHEMBL1123879, “Synthesis and antiarrhythmic activity of novel 3-alkyl-1-[omega-[4-[(alkylsulfonyl)amino]phenyl]-omega- hydroxyalkyl]-1H-imidazolium salts and related compounds” (J Med Chem, 1987) can be followed below.

The species named for test [1] is Canis familiaris. Description: (§1) Concentration that causes 20% increase in functional refractory period (FRP) was determined on isolated canine ventricular muscle fibers. On the set-up: species or system Canis lupus familiaris, Muscle tissue. In short, it runs like this: (§2)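 Canine right ventricular papillary muscle strips superfused with O2/CO2-gassed saline at 36 ± 0.5 °C. Bipolar electrogram recording. Stimulated at 4× diastolic threshold (2 ms pulses), equilibrated 60 min. FRP measured at 1000 ms cycle length by S2 after every tenth S1 at shortening intervals. Cumulative concentrations; one compound per strip, with vehicle controls. Readout is concentration giving a 20% FRP change, or maximal change; log mean with 90% CI when n > 2.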

For test [2], the system named is Canis familiaris. Kind of test: In vivo intraduodenal activity in mongrel dogs was assessed by % change in heart rate (10 mg/kg administered intradermally). Format: functional, Canis lupus familiaris. As to conditions: in the assay text read “intraduodenally” for “intradermally”. In short, it runs like this: (§3)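 Healthy dogs (8–20 kg) of either sex, pentobarbital 30 mg/kg iv, ventilated, temperature held at 36 ± 0.5 °C. Compound given intraduodenally as suspension in 0.5% tragacanth. HR, BP and FRP measured at 45 min postdose; second dose if FRP/conduction change below 12%. Active dose means FRP change ≥ 12%; HR and BP given as % change, mean ± SEM.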

The subject of test [3] is Canis familiaris. Kind of test: In vivo intraduodenal activity in mongrel dogs was assessed by % change in blood pressure (10 mg/kg administered intradermally). Format: functional, Canis lupus familiaris, Artery. The conditions noted are these: in the assay text read “intraduodenally” for “intradermally”. In short, it runs like this:
as §3

The species entered for test [4] is Canis familiaris. Description: Concentration that causes 20% increase in ADP95 (action potential duration at 95% repolarization) was determined on isolated canine cardiac Purkinje fibers. It counts as functional, Canis lupus familiaris, Purkinje fiber. The gist of the method:
(§4)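 Canine cardiac Purkinje fibres in gassed physiological saline (95% O2–5% CO2, pH 7.35–7.40) at 36 ± 0.5 °C. Paced at 1.0 Hz with 2 ms pulses at twice diastolic threshold. Intracellular microelectrode recording after up to 1 h of stabilisation; 30 min exposure per concentration; one compound per fibre, with vehicle controls. Readout is concentration giving a 20% change in APD95, or maximal APD95 change; log mean with 90% CI when n > 2.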

Test [5] is filed under the species Canis familiaris. Description: Maximum observed change in ADP95 from control value was determined in isolated canine cardiac uM. Format: functional, Canis lupus familiaris. The gist of the method: as §4
Test [6] is filed under the species Canis familiaris. Description: Maximum observed change in FRP from control was determined in isolated canine ventricular muscle fibers at a concentration of 10 uM. Format: functional, Canis lupus familiaris, Muscle tissue. The gist of the method:
as §2

The species entered for test [7] is Canis familiaris. Description: Maximum observed change in FRP from control was determined on isolated canine ventricular muscle fibers at a concentration of 100 uM. Format: functional, Canis lupus familiaris, Muscle tissue. In short, it runs like this:
as §2

The test system of test [8] is Canis familiaris. Kind of test: In vivo antiarrhythmic efficacy in a programmed electrical stimulation (PES) model of mongrel dogs reported as number of animals effective at dose range of 0.3-30 mg/kg. Format: functional, Canis lupus familiaris, Heart. In short, it runs like this: (§5)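 Mongrel dogs (8–17 kg) with two-stage LAD occlusion 24 h earlier, anesthetized with thiopental 15 mg/kg and ventilated; open chest. PES induces SVT/VF; two control arrhythmias 30 min apart. Compound given as 10-min iv infusion, PES repeated 20 min later, dose escalated while still inducible; noninducibility counts as effective. HR and BP reported as % change at effective dose, mean ± SEM.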

Test [9] deals with Canis familiaris. Kind of test: In vivo antiarrhythmic efficacy in a programmed electrical stimulation (PES) model of mongrel dogs expressed as percent change in heart rate at iv dose range of 0.3-10 mg/kg. It counts as functional, Canis lupus familiaris. The gist of the method: as §5
Test [10] has as its system Canis familiaris. Description: In vivo antiarrhythmic efficacy in a programmed electrical stimulation (PES) model of mongrel dogs expressed as minimum effect dose (iv) at iv dose range of 0.3-10 mg/kg. Format: functional, Canis lupus familiaris, Heart. In short, it runs like this:
as §5

The test system of test [11] is Canis familiaris. Kind of test: In vivo antiarrhythmic efficacy in a programmed electrical stimulation (PES) model of mongrel dogs expressed as percent change in blood pressure at iv dose range of 0.3-10 mg/kg. It counts as functional, Canis lupus familiaris. In short, it runs like this: as §5
The species entered for test [12] is Canis familiaris. Kind of test: Maximum observed change in FRP from control was determined in isolated canine ventricular muscle fibers at a concentration of 100 uM. Format: functional, Canis lupus familiaris, Muscle tissue. The gist of the method: as §2
The subject of test [13] is Canis familiaris. Kind of test: In vivo antiarrhythmic efficacy in a programmed electrical stimulation (PES) model of mongrel dogs reported as number of animals effective at dose range of 0.3-10 mg/kg. Format: functional, Canis lupus familiaris, Heart. In short, it runs like this:
as §5

Test [14] addresses Adrenergic receptor beta (Canis familiaris). Description: Concentration effective against displacing [3H]dihydroalprenolol from beta adrenergic receptor from canine ventricular tissue.
The species named for test [15] is Canis familiaris. Described as §1. The conditions noted are these: Canis lupus familiaris; Muscle tissue. In short, it runs like this:
as §2

Test [16] relates to Canis familiaris. Kind of test: In vivo antiarrhythmic efficacy in a programmed electrical stimulation (PES) model of mongrel dogs expressed as percent change in heart rate at iv dose range of 0.1-10 mg/kg. Format: functional, Canis lupus familiaris. In short, it runs like this:
as §5

The species entered for test [17] is Canis familiaris. Description: Concentration that causes 20% increase in ADP95 (action potential duration at 95% repolarization) was determined on isolated canine cardiac Purkinje fibers at a dose range of 0.01-10 uM. Format: functional, Canis lupus familiaris, Purkinje fiber. The gist of the method: as §4
Test [18] concerns Canis familiaris. Description: In vivo antiarrhythmic efficacy in a programmed electrical stimulation (PES) model of mongrel dogs expressed as minimum effect dose (iv) at iv dose range of 0.1-10 mg/kg. It counts as functional, Canis lupus familiaris, Heart. In short, it runs like this: as §5
Test [19] relates to Canis familiaris. Kind of test: In vivo antiarrhythmic efficacy in a programmed electrical stimulation (PES) model of mongrel dogs expressed as percent change in blood pressure at iv dose range of 0.1-10 mg/kg. It counts as functional, Canis lupus familiaris. In short, it runs like this:
as §5

Test [20] deals with Canis familiaris. Kind of test: In vivo antiarrhythmic efficacy in a programmed electrical stimulation (PES) model of mongrel dogs reported as number of animals effective at dose range of 0.1-10 mg/kg. Format: functional, Canis lupus familiaris, Heart. In short, it runs like this: as §5
The species named for test [21] is Canis familiaris. Description: Concentration that causes 20% increase in ADP95 (action potential duration at 95% repolarization) was determined on isolated canine cardiac Purkinje fibers (0.01-10 uM concentration range). It counts as functional, Canis lupus familiaris, Purkinje fiber. In short, it runs like this:
as §4

Test [22] is filed under the species Canis familiaris. Kind of test: Concentration that causes 20% increase in functional refractory period (FRP) was determined on isolated canine ventricular muscle fibers; NR = never reached. As to conditions: Canis lupus familiaris; Muscle tissue. In short, it runs like this: as §2
The subject of test [23] is Canis familiaris. Kind of test: In vivo intraduodenal activity in mongrel dogs was assessed by percent change in heart rate at active dose of 30 mg/kg, administered intradermally. It counts as functional, Canis lupus familiaris. As to conditions: in the assay text read “intraduodenally” for “intradermally”. In short, it runs like this: as §3
The test system of test [24] is Canis familiaris. Description: In vivo intraduodenal activity in mongrel dogs was assessed by percent change in blood pressure at active dose of 30 mg/kg, administered intradermally. Format: functional, Canis lupus familiaris, Artery. As to conditions: in the assay text read “intraduodenally” for “intradermally”. The gist of the method: as §3

As for `Cc1n(CC(O)c2ccc(NS(C)(=O)=O)cc2)cc[n+]1C.[Cl-]` (stereo unspecified), the Activity in the test listed under Canis familiaris [1] stood at 0.2 µM; in the test listed under Canis familiaris [4] it was 0.8 µM. For the same compound, the Heart rate in the test on Canis familiaris [2] was -20%. In addition, in the test with Canis familiaris [3], the Blood pressure was 3%. Also, the “Max delta APD95” value in the test filed under Canis familiaris [5] was found to be 51%. In addition, the “Max delta FRP” value in the test filed under Canis familiaris [6] worked out at 44%; in the test listed under Canis familiaris [7], 56%. For the same compound, the No. effective in the test with Canis familiaris [8] is recorded as 0.
The IC50 is the concentration that inhibits the measured activity by half. Turning to `C[n+]1ccn(CC(O)c2ccc(NS(C)(=O)=O)cc2)c1.[Cl-]` (stereo unspecified), the values for the Activity in the test filed under Canis familiaris [1] and in the test filed under Canis familiaris [4] were 5.9 µM and 1.6 µM, respectively. Further, the Heart rate in the test on Canis familiaris [9] was -23%; in the test on Canis familiaris [2], -10%. The Min effective dose in the test with Canis familiaris [10] is given as 6.5. Besides, the figures for the Blood pressure in the test on Canis familiaris [11] and in the test with Canis familiaris [3] were 0% and 5%, respectively. Besides, in the test listed under Canis familiaris [5], the “Max delta APD95” value is reported as 50%. In addition, the “Max delta FRP” value in the test filed under Canis familiaris [12] turned out to be 31%. The No. effective in the test on Canis familiaris [13] worked out at 2. In addition, the IC50 in [14] turned out to be 2.35 mM.
As for `CCCCCCC[N+](CC)(CC)CCCCc1ccc(Cl)cc1.O=P([O-])(O)O` [CLOFILIUM PHOSPHATE], the Activity result is “Not recorded” in the test filed under Canis familiaris [15] and 0.26 µM in the test listed under Canis familiaris [17]. Besides, the Heart rate in the test with Canis familiaris [16] is -12%; with Canis familiaris [2], -18%. Besides, in the test with Canis familiaris [18], the Min effective dose was 0.63. Moreover, the values for the Blood pressure with Canis familiaris [19] and with Canis familiaris [3] were 2% and -4%, respectively. The “Max delta APD95” value in the test filed under Canis familiaris [5] was determined as 39%. Moreover, in the test filed under Canis familiaris [12], the “Max delta FRP” value amounted to 7%. Also, the No. effective in the test on Canis familiaris [20] is on record as 7.
In the case of `C[n+]1ccn(CC(=O)c2ccc(NS(C)(=O)=O)cc2)c1.[Cl-]`, the Activity was 2.3 µM in the test listed under Canis familiaris [21] and “Not recorded” in the test listed under Canis familiaris [22]. Also, in the test on Canis familiaris [23], the Heart rate was -19%. Moreover, the Blood pressure in the test on Canis familiaris [24] is given as 3%. The “Max delta APD95” value in the test filed under Canis familiaris [5] is listed as 38%. Moreover, the “Max delta FRP” value in the test listed under Canis familiaris [12] is on record as 15%. In addition, the No. effective in the test with Canis familiaris [8] is 0.
